Laboratory results: ChEMBL document CHEMBL5120833, “Structure-based design of novel donepezil-like hybrids for a multi-target approach to the therapy of Alzheimer's disease” (Eur J Med Chem, 2022)
Calls of active or inactive are those of the source. The rule behind the calls is not given here.

Assays:
[1] = target: T1, Fatty-acid amide hydrolase 1 (Homo sapiens, UniProt O00519); experiment: Inhibition of human recombinant FAAH using AMC-AA as substrate preincubated with enzyme for 10 mins followed by substrate addition for 2 hrs by fluorometric analysis
T1 sequence (O00519 whole entry): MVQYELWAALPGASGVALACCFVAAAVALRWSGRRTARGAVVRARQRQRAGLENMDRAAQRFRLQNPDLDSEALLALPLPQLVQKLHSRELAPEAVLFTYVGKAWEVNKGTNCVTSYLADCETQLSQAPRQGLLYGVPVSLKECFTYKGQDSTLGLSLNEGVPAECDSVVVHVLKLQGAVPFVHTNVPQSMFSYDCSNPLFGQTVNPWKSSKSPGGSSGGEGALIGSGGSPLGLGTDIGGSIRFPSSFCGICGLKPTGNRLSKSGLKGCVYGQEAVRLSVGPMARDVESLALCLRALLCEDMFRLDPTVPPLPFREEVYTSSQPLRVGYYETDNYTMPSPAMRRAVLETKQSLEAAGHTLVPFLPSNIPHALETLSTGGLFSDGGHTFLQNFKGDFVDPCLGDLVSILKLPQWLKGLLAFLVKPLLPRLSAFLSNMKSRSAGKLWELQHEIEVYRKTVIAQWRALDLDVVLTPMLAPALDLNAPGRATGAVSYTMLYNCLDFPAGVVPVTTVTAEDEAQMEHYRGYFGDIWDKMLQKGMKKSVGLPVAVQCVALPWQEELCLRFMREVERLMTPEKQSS
Outline: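 Human recombinant FAAH preincubated with inhibitor at several concentrations for 10 min at room temperature with orbital shaking in Tris-HCl 125 mM, Na2EDTA 1 mM, pH 9.0. AMC-AA substrate (5 µM final) added, then 2 h at 37 °C with fluorescence read every 30 s (ex 340, em 450 nm). Percent inhibition taken against no-inhibitor and no-enzyme wells. IC50 given as mean ± SEM of at least two independent triplicate runs.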

Cholinesterase [2] = target: T2, Cholinesterase (Homo sapiens, UniProt P06276); experiment: Inhibition of human BuChE at 10 uM by Ellman's spectrophotometric method
Outline: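 Percent inhibition of human BChE at a fixed 10 μM inhibitor concentration, by modified Ellman spectrophotometric assay in 96-well format. Incubations were run in duplicate. Values are the mean ± SEM of three independent experiments.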

Acetylcholinesterase [3] = target: T3, Acetylcholinesterase (Homo sapiens, UniProt P22303); experiment: Inhibition of human AChE by Ellman's spectrophotometric method
[4] = target: Amyloid-beta precursor protein (Homo sapiens) (UniProt P05067); experiment: Inhibition of amyloid beta (1 to 40) (unknown origin) aggregation at 100 uM incubated for 2 hrs by Thioflavin T based fluorometric assay
Outline: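 Aβ40 (30 µM final) co-incubated with inhibitor (100 µM final) in PBS pH 7.4 containing 2% HFIP, 2 h at 25 °C. Thioflavin T (25 µM) then added and fluorescence read. Run in triplicate, reported as mean ± SEM.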

[5] = Cytotoxicity against human HepG2 cells assessed as inhibition of cell viability incubated for 24 hrs by MTT assay; type: toxicity, cell-based
Outline: (§1)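 Cells from ATCC; SH-SY5Y grown in 1:1 MEM/Ham's F12, HepG2 in MEM with NEAA, both with 10% heat-inactivated FBS, glutamine, penicillin-streptomycin, 37 °C, 5% CO2. Seeded 10,000-25,000 cells/well, next day exposed to half-log serial dilutions (100 µM to 100 nM) in 1% DMSO final, with untreated controls. After 24 or 48 h, MTT 0.5 mg/mL for 3–4 h at 37 °C; formazan dissolved in DMSO/EtOH 1:1, absorbance 570 nm.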

[6] = Cytotoxicity against human SH-SY5Y cells assessed as inhibition of cell viability incubated for 24 hrs by MTT assay; type: toxicity, cell-based; outline: as §1
[7] = Cytotoxicity against human SH-SY5Y cells assessed as inhibition of cell viability incubated for 48 hrs by MTT assay; type: toxicity, cell-based; outline: as §1
[8] = Cytotoxicity against human HepG2 cells assessed as inhibition of cell viability incubated for 48 hrs by MTT assay; type: toxicity, cell-based; outline: as §1
[9] = Protonation constant of the compound, logKi in 30% w/w DMSO/H2O medium; type: physicochemical
Outline: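 pH-potentiometric titration in 30% w/w DMSO/H2O at 25.0 ± 0.1 °C, ionic strength 0.1 M KCl, titrant 0.08 M KOH, ligand 4.4×10^-4 M. Glass and Ag/AgCl electrodes conditioned in DMSO/water mixtures and calibrated by HCl/KOH titration (Gran's method); pKw 14.66. Stepwise protonation constants obtained by fitting the titration data.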

[10] = Metal chelating activity assessed as compound-Zn2+ complex formation at compound:Zn2+ concentration ratio of 1:1 in DMSO-d6/D2O medium by 1H-NMR analysis
Cholinesterase [11] = target: T2, Cholinesterase; experiment: Potency index, ratio of donepezil IC50 to test compound IC50 for inhibition of human BuChE by Ellman's spectrophotometric method
Homo sapiens = organism: Homo sapiens; experiment: Selectivity index, ratio of IC50 for human BuChE to IC50 for human AChE
Acetylcholinesterase [12] = target: T3, Acetylcholinesterase; experiment: Potency index, ratio of donepezil IC50 to test compound IC50 for inhibition of human AChE by Ellman's spectrophotometric method
[13] = Metal chelating activity assessed as compound-Cu2+ complex formation at stoichiometric ratio of 1:1 in 30% w/w DMSO/H2O medium by ESI-MS spectral analysis
Outline: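 ESI-MS on an ion-trap instrument in positive and negative ion modes of Cu2+:ligand 1:1 solution in 30% w/w DMSO/H2O. Ligand concentration 2.6×10^-4 M, pH 5.68. Spray voltage ±4.5 kV, capillary temperature 280 °C, N2 sheath gas.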

[14] = Metal chelating activity assessed as Cu2+-compound complex formation at Cu2+:compound concentration ratio of 1:1 to 1:2 in 30% DMSO/water medium by pH potentiometric analysis
Outline: (§2)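 Cu2+ binding measured by pH-potentiometric titration in 30% w/w DMSO/H2O at 25.0 ± 0.1 °C, ionic strength 0.1 M KCl, with 0.08 M KOH as titrant. Ligand concentration was 4.4×10^-4 M, with Cu:L ratios of 0:1, 1:1 and 1:2. Glass and Ag/AgCl electrodes were checked by HCl/KOH calibration (Gran's method), pKw 14.66. Protonation and complex stability constants came from fitting the data to an equilibrium model.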

Cholinesterase [15] = target: T2, Cholinesterase; experiment: Inhibition of human BuChE by Ellman's spectrophotometric method
Outline: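 Human BChE, modified Ellman spectrophotometric assay in 96-well format. Incubations were run in duplicate. IC50 was determined for inhibitors giving >60% inhibition, from seven final concentrations (10⁻⁵ to 10⁻¹¹ M) diluted in work buffer from a 1000 μM DMSO stock. Values are the mean ± SEM of three independent experiments.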

[16] = Metal chelating activity assessed as Cu2+-compound complex formation by measuring global formation constant, log(beta)(CumHhLl) in 30% DMSO/water medium by pH potentiometric analysis; outline: as §2

T3 sequence (P22303 whole entry): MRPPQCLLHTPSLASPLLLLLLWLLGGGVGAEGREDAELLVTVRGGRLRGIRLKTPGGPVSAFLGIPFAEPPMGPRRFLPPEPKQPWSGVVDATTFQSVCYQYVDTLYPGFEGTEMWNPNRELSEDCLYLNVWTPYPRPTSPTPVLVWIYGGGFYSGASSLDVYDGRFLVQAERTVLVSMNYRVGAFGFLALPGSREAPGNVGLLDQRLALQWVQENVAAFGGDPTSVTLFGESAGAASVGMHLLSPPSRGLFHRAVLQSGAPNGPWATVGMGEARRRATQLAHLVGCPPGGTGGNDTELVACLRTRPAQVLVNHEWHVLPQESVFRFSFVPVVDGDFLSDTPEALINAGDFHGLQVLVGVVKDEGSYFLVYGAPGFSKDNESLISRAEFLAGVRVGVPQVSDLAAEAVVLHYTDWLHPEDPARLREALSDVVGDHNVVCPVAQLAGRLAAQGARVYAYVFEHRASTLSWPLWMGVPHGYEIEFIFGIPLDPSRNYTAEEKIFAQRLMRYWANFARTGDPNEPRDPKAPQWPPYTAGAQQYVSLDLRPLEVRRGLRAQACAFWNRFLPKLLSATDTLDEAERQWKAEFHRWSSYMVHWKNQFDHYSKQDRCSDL
T2 sequence (P06276 whole entry): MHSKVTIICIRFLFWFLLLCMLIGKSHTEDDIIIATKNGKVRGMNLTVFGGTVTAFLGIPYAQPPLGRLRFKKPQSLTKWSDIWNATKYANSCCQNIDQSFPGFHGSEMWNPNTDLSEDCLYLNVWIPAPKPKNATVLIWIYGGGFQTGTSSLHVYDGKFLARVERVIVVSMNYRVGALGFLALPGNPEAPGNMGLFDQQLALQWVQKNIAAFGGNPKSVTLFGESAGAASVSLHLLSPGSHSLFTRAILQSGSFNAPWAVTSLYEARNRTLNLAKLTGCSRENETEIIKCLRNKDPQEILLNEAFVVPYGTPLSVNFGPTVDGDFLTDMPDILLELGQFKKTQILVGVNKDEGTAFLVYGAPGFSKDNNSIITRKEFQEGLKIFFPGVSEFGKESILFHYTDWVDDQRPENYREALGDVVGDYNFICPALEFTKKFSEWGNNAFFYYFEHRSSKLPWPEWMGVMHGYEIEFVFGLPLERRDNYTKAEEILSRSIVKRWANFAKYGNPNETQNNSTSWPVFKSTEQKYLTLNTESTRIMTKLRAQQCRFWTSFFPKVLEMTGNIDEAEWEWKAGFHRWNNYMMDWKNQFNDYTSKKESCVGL
Amyloid-beta precursor protein (Homo sapiens), sequence (P05067 whole entry): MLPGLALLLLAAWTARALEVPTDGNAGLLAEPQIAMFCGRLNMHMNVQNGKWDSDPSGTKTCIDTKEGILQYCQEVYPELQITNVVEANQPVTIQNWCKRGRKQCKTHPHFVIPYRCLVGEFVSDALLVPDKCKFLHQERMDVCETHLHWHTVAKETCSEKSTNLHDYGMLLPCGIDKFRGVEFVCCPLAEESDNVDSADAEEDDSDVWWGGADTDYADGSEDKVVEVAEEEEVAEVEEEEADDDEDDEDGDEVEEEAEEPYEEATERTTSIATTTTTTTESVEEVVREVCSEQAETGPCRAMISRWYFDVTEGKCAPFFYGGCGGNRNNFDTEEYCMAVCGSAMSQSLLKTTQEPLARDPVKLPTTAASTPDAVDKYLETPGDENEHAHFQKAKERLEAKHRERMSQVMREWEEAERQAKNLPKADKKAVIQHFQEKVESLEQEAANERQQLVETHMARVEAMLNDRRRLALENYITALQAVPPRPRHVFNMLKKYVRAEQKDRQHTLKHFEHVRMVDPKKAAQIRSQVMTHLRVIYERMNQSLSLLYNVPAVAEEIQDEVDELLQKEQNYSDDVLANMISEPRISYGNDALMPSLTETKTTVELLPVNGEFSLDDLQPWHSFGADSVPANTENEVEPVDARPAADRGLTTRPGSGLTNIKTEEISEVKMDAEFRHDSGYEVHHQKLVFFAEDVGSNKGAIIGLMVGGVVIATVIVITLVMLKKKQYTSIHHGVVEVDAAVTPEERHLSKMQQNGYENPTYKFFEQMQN

Structure (SMILES)	IC50 [1] [µM]	inhibition (Cholinesterase [2]) [%]	IC50 (Acetylcholinesterase [3]) [µM]	IC50 (Cholinesterase [15]) [µM]	also measured
COc1ccc(OCC(=O)NCC2CCN(Cc3ccccc3)CC2)cc1	40.8	55	0.88		
O=C(COc1ccc(CCc2ccccc2)cc1)NCCN1CCN(Cc2ccccc2)CC1	16.8	45	0.9		inhibition [4]: 30%; IC50 at 24 h [5]: 41.6 µM; IC50 at 24 h [6]: 27.8 µM; IC50 at 48 h [7]: 34.8 µM; IC50 at 48 h [8]: 15.8 µM
O=C(COc1ccc(Cl)cc1[N+](=O)[O-])NCCN1CCN(Cc2ccccc2)CC1	41.6		0.0008	1.41	log(activity) [9]: 2.89; Activity [10]: Active; Ratio IC50 (Cholinesterase [11]): 3; Ratio IC50 (Homo sapiens): 1760; Ratio IC50 (Acetylcholinesterase [12]): 21; IC50 at 24 h [5]: > 100 µM; Activity [13]: Active; Activity [14]: Active; IC50 at 24 h [6]: > 100 µM; IC50 at 48 h [7]: > 100 µM; IC50 at 48 h [8]: > 100 µM; log(activity) [16]: -1.81
Cc1cc(Br)cc(C)c1OCC(=O)NCC1CCN(Cc2ccccc2)CC1	28.6		0.595	2.22	
O=C(COc1ccc(Cl)cc1[N+](=O)[O-])NCC1CCN(Cc2ccccc2)CC1	23.3		0.122	4.7	
O=C(COc1ccc([N+](=O)[O-])cc1)NCCN1CCN(Cc2ccccc2)CC1	43.9		0.042		inhibition [4]: 30%
O=C(COc1ccc([N+](=O)[O-])cc1)NCC1CCN(Cc2ccccc2)CC1	28.5	24	0.509		
O=C(COc1ccc(-c2ccccc2)cc1)NCCN1CCN(Cc2ccccc2)CC1	63.9		0.735	0.969	
O=C(COc1ccc(CCc2ccccc2)cc1)NCC1CCN(Cc2ccccc2)CC1	23.8		0.135	5.08	
O=C(COc1ccccc1C(F)(F)F)NCC1CCN(Cc2ccccc2)CC1	38.2		0.767	1.02	
O=C(COc1ccc(Cc2ccccc2)cc1)NCCN1CCN(Cc2ccccc2)CC1	23.6	29	0.993		
O=C(COc1ccc(-c2ccccc2)cc1)NCC1CCN(Cc2ccccc2)CC1	23.3		1.7	5.58	
O=C(Oc1ccc([N+](=O)[O-])cc1)N1CCN(Cc2cccc(Oc3ccccc3)c2)CC1	0.019				
O=C(COc1ccc(Cl)cc1)NCC1CCN(Cc2ccccc2)CC1	20.9		1.68	5.61	inhibition [4]: 30%; IC50 at 24 h [5]: > 100 µM; IC50 at 24 h [6]: > 100 µM; IC50 at 48 h [7]: > 100 µM; IC50 at 48 h [8]: > 100 µM
COc1ccc(OCC(=O)NCCN2CCN(Cc3ccccc3)CC2)cc1	51.9	25	0.3		inhibition [4]: 30%
O=C(COc1cc(F)ccc1[N+](=O)[O-])NCC1CCN(Cc2ccccc2)CC1	28.1	54	0.103		
O=C(COc1ccc(Cc2ccccc2)cc1)NCC1CCN(Cc2ccccc2)CC1	21.9	37	1.27		
O=C(COc1cc(F)ccc1[N+](=O)[O-])NCCN1CCN(Cc2ccccc2)CC1	49.6		0.0028	5.01	Ratio IC50 (Homo sapiens): 1790; Ratio IC50 (Acetylcholinesterase [12]): 6; IC50 at 24 h [5]: > 100 µM; IC50 at 24 h [6]: > 100 µM; IC50 at 48 h [7]: > 100 µM; IC50 at 48 h [8]: > 100 µM
Cc1cc(Br)cc(C)c1OCC(=O)NCCN1CCN(Cc2ccccc2)CC1	40.8		0.09	4.1	
O=C(COc1ccccc1C(F)(F)F)NCCN1CCN(Cc2ccccc2)CC1	55.1		0.136	0.503	
O=C(COc1ccc(Cl)cc1)NCCN1CCN(Cc2ccccc2)CC1	> 100		0.189	2.15	inhibition [4]: 30%
